Five compounds from PMC11904669 (ACS Omega, 2025) can be followed below.

For one data set, the system named is C57BL/6J mice. The experiment in a line: General observation of mice during peptide treatment. It counts as in vivo, mouse. To be noted: CCl4 mice, 250 μg/kg i.p. daily for 4 weeks. The essentials: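 Male C57BL/6J mice (6–8 wk, 20–24 g) received 20% CCl4 in corn oil s.c. (5 mL/kg) every 2 days for 8 weeks, with corn-oil-injected controls. Test compound was given i.p. at 250 μg/kg daily over the last 4 weeks. Appearance, behavior and food intake were observed, and body weight was monitored (n = 5−7).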

For a further data set, the system named is FN and COL1α1. The experiment in a line: Western blot of FN and COL1α1 in TGF-β-induced LX2 cells. Format: cell-based, human. To be noted: 10 μM.
A further data set deals with COL1α1. The experiment in a line: Western blot of COL1α1. It counts as cell-based, human. To be noted: TGF-β-treated LX2 cells, 10 μM, 24 h, Western blot (Figure 4). A general note: Immunoblotting shows a protein as a band on a membrane.
The next data set concerns α-SMA. The experiment in a line: Western blot of α-SMA in TGF-β-induced LX2 cells. Format: cell-based, human. The settings on record: TGF-β-treated LX2 cells, 10 μM, 24 h, Western blot (Figure 4). A digest of the protocol: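 LX2 human hepatic stellate cells were grown in DMEM with 10% FBS and 1% penicillin-streptomycin at 37 °C, 5% CO2. Cells were induced with TGF-β (10 ng/mL) with or without 10 μM test compound for 24 h. Lysates in RIPA buffer were BCA-quantified, run on SDS-PAGE and transferred to PVDF. Primary antibody was applied overnight at 4 °C, then ECL detection. Densitometry was normalized to GAPDH; n = 3.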

The test system of a further data set is p-ERK. The experiment in a line: Western blot of p-Erk/Erk in liver, CCl4-induced liver fibrosis model. Format: in vivo, mouse. To be noted: CCl4 mice, 250 μg/kg i.p. daily for 4 weeks. The essentials:
(§1)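 Male C57BL/6J mice with CCl4 fibrosis (20% in corn oil s.c., every 2 days, 8 weeks) received test compound 250 μg/kg i.p. daily over the final 4 weeks. Liver tissue was snap-frozen and stored at −80 °C, then lysed in RIPA buffer and BCA-quantified. Samples went through SDS-PAGE and PVDF transfer, overnight primary antibody at 4 °C, and ECL. Phospho-protein densitometry was normalized to GAPDH; n = 5.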

A further data set relates to p-Smad3. The experiment in a line: Western blot of p-Smad3/Smad3 in liver, CCl4-induced liver fibrosis model. It counts as in vivo, mouse. The settings on record: CCl4 mice, 250 μg/kg i.p. daily for 4 weeks. A digest of the protocol: as §1
Data set [1] has as its system CCl4-induced liver fibrosis model. The experiment in a line: Serum ALT, CCl4-induced liver fibrosis model. It counts as in vivo, mouse. The settings on record: CCl4 mice, 250 μg/kg i.p. daily for 4 weeks. The essentials:
(§2)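 CCl4 (20% in corn oil, s.c., every 2 days, 8 weeks) fibrotic male C57BL/6J mice received test compound 250 μg/kg i.p. daily for the last 4 weeks. After the final dose, mice were fasted 9 h and euthanized 8 h later. Blood was drawn retro-orbitally under anesthesia and spun at 1000g for 15 min; serum was stored at −80 °C. ALT or AST was measured by commercial kit; n = 5.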

The test system is the same in data set [2]. The experiment in a line: Serum AST, CCl4-induced liver fibrosis model. It counts as in vivo, mouse. To be noted: CCl4 mice, 250 μg/kg i.p. daily for 4 weeks. The essentials: as §2
The test system is the same in data set [3]. The experiment in a line: Hydroxyproline in liver tissue, CCl4-induced liver fibrosis model. Format: in vivo, mouse. The settings on record: CCl4 mice, 250 μg/kg i.p. daily for 4 weeks, n = 5. The essentials:
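Liver fibrosis was induced in male C57BL/6J mice (6–8 wk) by s.c. 20% CCl4 in corn oil (5 mL/kg) every 2 days for 8 weeks, with corn-oil controls. Test compound was given at 250 μg/kg i.p. daily for the final 4 weeks. Livers were snap-frozen in liquid nitrogen, kept at −80 °C, and assayed for hydroxyproline; n = 5.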

For data set [4] the test system is unchanged. The experiment in a line: SOD in liver tissue, CCl4-induced liver fibrosis model. It counts as in vivo, mouse. To be noted: CCl4 mice, 250 μg/kg i.p. daily for 4 weeks, n = 5.
For data set [5] the test system is unchanged. The experiment in a line: GSH in liver tissue, CCl4-induced liver fibrosis model. Format: in vivo, mouse. To be noted: CCl4 mice, 250 μg/kg i.p. daily for 4 weeks, n = 5.
Data set [6] has the same test system. The experiment in a line: Liver histology. It counts as in vivo, mouse. To be noted: CCl4 mice, 250 μg/kg i.p. daily for 4 weeks. A digest of the protocol: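 CCl4 model: male C57BL/6J mice, s.c. 20% CCl4 in corn oil every 2 days for 8 weeks, test compound 250 μg/kg i.p. daily during the last 4 weeks. Livers were fixed in 10% formaldehyde, deparaffinized and rehydrated. Sections got H&E, Sirius red (10 fields at 20× per liver) and IHC for α-SMA and COL1α1. Positive area was quantified excluding large bile ducts and vessels; n = 5.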

A short description of another data set: Serum stability analysis. It counts as in vitro ADME. The essentials:
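Peptide (5 mM) was incubated in mouse serum at 37 °C for 0, 0.25, 1, 2, 4, 8, 16 and 24 h. Reactions were quenched with ice-cold acetonitrile, vortexed 10 s and left 1 min. Water containing 1% TFA was then added, the mix was centrifuged at 13,000g for 10 min, and the supernatant was collected for analysis.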

In a further data set the test system is LX2 cells. The experiment in a line: CCK-8 assay of cell growth. Format: cell-based, human. The settings on record: high concentration 64.0 μM.

*1 amine or outer side, *2 acyl side, *3 side chain or, on linkers, in order; H or OH if unused. Where a SMILES comes first, the peptide text is derived from it. Where no end group is shown, it is not given here. Side-chain parts run from the residue outwards. The star is where a group is joined. C20 diacid = O=C(O)CCCCCCCCCCCCCCCCCCC(=O)*; γGlu = O=C(O)[C@H](CCC(=O)[*:2])N[*:1]; PEG2 = NCCOCCOCCC(=O)O

Turning to TFGKAPGFPLGS [S6], in the data set on C57BL/6J mice, the “appearance, behavior, food intake, body weight” value is listed as “no abnormalities”.
For the compound `CC(C)C[C@@H]1NC(=O)[C@@H]2CCCN2C(=O)[C@H](Cc2ccccc2)NC(=O)CNC(=O)[C@@H]2CCCN2C(=O)[C@H](C)NC(=O)CNC(=O)CNC(=O)[C@H](Cc2ccccc2)NC(=O)[C@H]([C@@H](C)O)NC(=O)[C@H](CO)NC(=O)CNC1=O` [S19] (cyclo(APGFPLGSTFGG)), the “effect on expression of FN and COL1α1” value in the data set with FN and COL1α1 is reported as “diminished the inhibitory impacts”.
As to `CC(C)C[C@H](NC(=O)[C@@H]1CCCN1C(=O)[C@H](Cc1ccccc1)NC(=O)CNC(=O)[C@@H]1CCCN1C(=O)[C@H](C)NC(=O)[C@H](CCCCNC(=O)CCOCCOCCNC(=O)CCOCCOCCNC(=O)CC[C@H](NC(=O)CCCCCCCCCCCCCCCCCCC(=O)O)C(=O)O)NC(=O)CNC(=O)[C@H](Cc1ccccc1)NC(=O)[C@@H](N)[C@@H](C)O)C(=O)NCC(=O)N[C@@H](CO)C(N)=O` [S6-FA] (H-TFGK([PEG2-PEG2-γGlu-C20 diacid])APGFPLGS-NH2), in the data set with COL1α1, the “expression of COL1α1” value is on record as “conspicuously decreased”. Moreover, the “expression of α-SMA” value with α-SMA is listed as “conspicuously decreased”. Besides, the “phosphorylation of ERK in liver” value with p-ERK is “effectively inhibited”. For the same compound, in the data set on p-Smad3, the “phosphorylation of Smad3 in liver” value is “effectively inhibited”. Besides, the “ALT serum level” value in [1] is given as “remarkably reduced”. Besides, the “AST serum level” value in [2] is recorded as “remarkably reduced”. In addition, in [3], the “HYP content in liver tissue” value is “significantly decreased”. The “content of SOD in liver tissue versus CCl4 group” value in [4] is “significantly higher”. The “content of GSH in liver tissue versus CCl4 group” value in [5] is on record as “significantly higher”. In addition, the “collagen deposition (Sirius red)” value in [6] (n = 5) is given as “more efficacious outcomes in reducing collagen deposition compared to T6-S”. Further, the “fibrosis markers α-SMA and COL1α1 (IHC)” value in data set [6] (versus control group and T6-S group) is recorded as “notably lower”. In the data set with C57BL/6J mice, the “appearance, behavior, food intake, body weight” value is reported as “no abnormalities”. The same compound had a half-life at 5 mM in “Serum stability analysis” (mouse) of about 24 h.
TFGGAPGFPLGS [T6-S]: in the data set with LX2 cells, the “growth of LX2 cells (CCK-8)” value was “did not affect the growth”. Besides, the “peptide detectable by HPLC after incubation in serum” value in “Serum stability analysis” (mouse serum, 37 °C, 5 mM peptide, RP-HPLC-MS, 1 h) amounted to 50%.
As to “TFGGAPGFPLGSPLSSVFPR [T6, reference compound]”, in the data set on LX2 cells, the “growth of LX2 cells (CCK-8)” value was “did not affect the growth”.

The half-life is how long it takes for the measured level to halve. A lower half-life goes with fast loss.
